In PMC4138072 (Biochemistry, 2014):
“Also recorded” adds a separate entry of the source.

What was measured:
[1] = target: T1, SmARG (S. mansoni arginase) (Schistosoma mansoni, UniProt Q6WVP6); experiment: Isothermal titration calorimetry of SmARG–inhibitor complexes; format: binding; conditions: ITC Kd
T1 sequence (Q6WVP6 1-364): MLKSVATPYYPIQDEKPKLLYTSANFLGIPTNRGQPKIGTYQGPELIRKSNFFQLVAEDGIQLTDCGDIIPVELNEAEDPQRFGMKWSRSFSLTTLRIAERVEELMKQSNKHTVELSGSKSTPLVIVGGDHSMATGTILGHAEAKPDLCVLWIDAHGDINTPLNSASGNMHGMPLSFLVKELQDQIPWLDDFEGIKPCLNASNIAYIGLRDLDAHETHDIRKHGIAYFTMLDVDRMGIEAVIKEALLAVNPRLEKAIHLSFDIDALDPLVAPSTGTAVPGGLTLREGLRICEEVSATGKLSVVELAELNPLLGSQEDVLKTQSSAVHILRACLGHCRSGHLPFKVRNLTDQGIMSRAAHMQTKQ

S. mansoni schistosomula = experiment: Helminth fluorescence bioassay; format: cell-based, Schistosoma mansoni; conditions: 100 μM, in vitro cocultivation
In short: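 S. mansoni schistosomula were mechanically transformed and exposed to test compound at 100 μM final. Incubation was 24 h (also 72 h) at 37 °C in humidified 5% CO2. Viability was then scored by the helminth fluorescence bioassay, in duplicate.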

human arginase I [2] = experiment: Isothermal titration calorimetry, human arginase I; format: binding; conditions: ITC Kd, human arginase I versus SmARG
human arginase I [3] = conditions: cited from earlier work
[4] = target: T1, SmARG (S. mansoni arginase); experiment: Colorimetric arginase activity assay; format: biochemical; conditions: Figure S2b
In short: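 Recombinant SmARG was expressed in E. coli BL21(DE3) and purified by Talon affinity then size exclusion into bicine pH 8.5 with 100 μM MnCl2. Reactions used 0.5–50 mM L-arginine in 50 mM EPPS pH 8.5 with 100 μM MnCl2, started with 1 μM enzyme at 21 °C and stopped after 1 min with acid/α-isonitrosopropiophenone. Samples were heated 1 h at 90 °C and urea read at A550. Ki came from a competitive-inhibition Michaelis–Menten fit, in triplicate.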

Structure (SMILES)	enhancement of affinity compared with the parent SmARG–ABH complex [1] [fold]	schistosomula viability or morphology (S. mansoni schistosomula; 24 h, 37 °C, absence of host)	schistosomula viability or morphology (S. mansoni schistosomula; 72 h (data not shown))	other results
N[C@@](CCCCB(O)O)(C(=O)O)C1CCN(Cc2ccc(Cl)c(Cl)c2)CC1 (racemic) [ABHDP, (R)-2-amino-6-borono-2-[1-(3,4-dichlorobenzyl)piperidin-4-yl]hexanoic acid]	5			
N[C@@H](CCCCB(O)O)C(=O)O [ABH, 2(S)-amino-6-boronohexanoic acid]		no significant difference; also recorded: do not affect parasite viability	no significant difference	tighter binding to human arginase I than to SmARG (human arginase I [2]): 260 fold; preferential inhibition of human arginase I compared with nor-NOHA (human arginase I [3]): at least 10 fold
N[C@](CCCCB(O)O)(CCN1CCCCC1)C(=O)O [ABHPE, (R)-2-amino-6-borono-2-[2-(piperidin-1-yl)ethyl]hexanoic acid]	2			
Cl.O=C(O)CCP(CCC(=O)O)CCC(=O)O [TCEP, Tris(2-carboxyethyl)phosphine hydrochloride]				SmARG activity in the presence of reducing reagents [4]: severely attenuated
N=C(NO)NCC[C@H](N)C(=O)O [nor-NOHA, nor-N-hydroxy-L-arginine]		no significant difference; also recorded: do not affect parasite viability	no significant difference	more effective than ABH in binding to SmARG ([1]; N-hydroxyguanidinium moiety versus tetrahedral boronate anion of ABH): ~4 fold
